According to PMC7004521 (Cancer Science, 2019):

Test: Adverse events suspected to be study drug related, phase 1 study
Format: in vivo, human
How it was run: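 Adult patients with advanced solid tumours and confirmed MET dysregulation took oral capsules twice daily from 100 up to 600 mg in escalation, or 400 mg bid tablets, in 28-day cycles. Expansion was 600 mg bid capsules, with a switch to 400 mg bid tablets allowed. Patients were included if they had ≥1 dose and ≥1 valid post-baseline safety assessment. Events were graded by CTCAE v4.0.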

[1] = drug-related, escalation 600 mg bid n=8
[2] = drug-related, escalation 100-350 mg bid n=16
[3] = drug-related, expansion RP2D HCC n=11
[4] = drug-related, expansion RP2D gastric cancer n=9
[5] = drug-related, expansion RP2D other n=18

Question: Which results are given for `CNC(=O)c1ccc(-c2cnc3ncc(Cc4ccc5ncccc5c4)n3n2)cc1F` [capmatinib]?
Answer: Hypoalbuminemia, grade 3/4 [1]: 0 n (%); Hypophagia, all grades [1]: 0 n (%); Hypophagia, grade 3/4 [1]: 0 n (%); Lipase increased, all grades [1]: 0 n (%); Lipase increased, grade 3/4 [1]: 0 n (%); Maculo‐papular rash, all grades [1]: 0 n (%); Maculo‐papular rash, grade 3/4 [1]: 0 n (%); Myalgia, all grades [1]: 0 n (%); Myalgia, grade 3/4 [1]: 0 n (%); Nausea, all grades [1]: 3 (38) n (%); Nausea, grade 3/4 [1]: 0 n (%); Odynophagia, all grades [1]: 0 n (%); Odynophagia, grade 3/4 [1]: 0 n (%); Peripheral edema, all grades [1]: 1 (13) n (%); Peripheral edema, grade 3/4 [1]: 0 n (%); Pyrexia, all grades [1]: 0 n (%); Pyrexia, grade 3/4 [1]: 0 n (%); Stomatitis, all grades [1]: 1 (13) n (%); Stomatitis, grade 3/4 [1]: 0 n (%); Thrombocytopenia, all grades [1]: 0 n (%); Thrombocytopenia, grade 3/4 [1]: 0 n (%); Total protein decreased, all grades [1]: 1 (13) n (%); Total protein decreased, grade 3/4 [1]: 0 n (%); Upper abdominal pain, all grades [1]: 0 n (%); Upper abdominal pain, grade 3/4 [1]: 0 n (%); Vomiting, all grades [1]: 3 (38) n (%); Vomiting, grade 3/4 [1]: 0 n (%); ALT increased, all grades [2]: 0 n (%); ALT increased, grade 3/4 [2]: 0 n (%); AST increased, all grades [2]: 1 (6) n (%); Amylase increased, all grades [2]: 2 (13) n (%); Amylase increased, grade 3/4 [2]: 1 (6) n (%); Asthenia, all grades [2]: 4 (25) n (%); Asthenia, grade 3/4 [2]: 0 n (%); Blood bilirubin increased, all grades [2]: 3 (19) n (%); Blood bilirubin increased, grade 3/4 [2]: 1 (6) n (%); Blood creatinine increased, all grades [2]: 2 (13) n (%); Blood creatinine increased, grade 3/4 [2]: 0 n (%); Constipation, all grades [2]: 2 (13) n (%); Constipation, grade 3/4 [2]: 0 n (%); Decreased appetite, all grades [2]: 5 (31) n (%); Decreased appetite, grade 3/4 [2]: 1 (6) n (%); Diarrhea, all grades [2]: 2 (13) n (%); Diarrhea, grade 3/4 [2]: 0 n (%); Dizziness, all grades [2]: 0 n (%); Dizziness, grade 3/4 [2]: 0 n (%); Dyspepsia, all grades [2]: 0 n (%); Dyspepsia, grade 3/4 [2]: 0 n (%); Fatigue, all grades [2]: 3 (19) n (%); Fatigue, grade 3/4 [2]: 2 (13) n (%); Headache, all grades [2]: 1 (6) n (%); Headache, grade 3/4 [2]: 0 n (%); Hypoalbuminemia, all grades [2]: 3 (19) n (%); Hypoalbuminemia, grade 3/4 [2]: 1 (6) n (%); Hypophagia, all grades [2]: 2 (13) n (%); Hypophagia, grade 3/4 [2]: 2 (13) n (%); Lipase increased, all grades [2]: 1 (6) n (%); Lipase increased, grade 3/4 [2]: 1 (6) n (%); Maculo‐papular rash, all grades [2]: 0 n (%); Maculo‐papular rash, grade 3/4 [2]: 0 n (%); Myalgia, all grades [2]: 2 (13) n (%); Myalgia, grade 3/4 [2]: 0 n (%); Nausea, all grades [2]: 3 (19) n (%); Nausea, grade 3/4 [2]: 0 n (%); Odynophagia, all grades [2]: 1 (6) n (%); Odynophagia, grade 3/4 [2]: 0 n (%); Peripheral edema, all grades [2]: 3 (19) n (%); Peripheral edema, grade 3/4 [2]: 1 (6) n (%); Pyrexia, all grades [2]: 1 (6) n (%); Pyrexia, grade 3/4 [2]: 0 n (%); Stomatitis, all grades [2]: 0 n (%); Stomatitis, grade 3/4 [2]: 0 n (%); Thrombocytopenia, all grades [2]: 1 (6) n (%); Thrombocytopenia, grade 3/4 [2]: 0 n (%); Total protein decreased, all grades [2]: 1 (6) n (%); Total protein decreased, grade 3/4 [2]: 0 n (%); Upper abdominal pain, all grades [2]: 1 (6) n (%); Upper abdominal pain, grade 3/4 [2]: 0 n (%); Vomiting, all grades [2]: 4 (25) n (%); Vomiting, grade 3/4 [2]: 0 n (%); ALT increased, all grades [3]: 0 n (%); ALT increased, grade 3/4 [3]: 0 n (%); AST increased, all grades [3]: 1 (9) n (%); AST increased, grade 3/4 [3]: 1 (9) n (%); Amylase increased, all grades [3]: 0 n (%); Amylase increased, grade 3/4 [3]: 0 n (%); Asthenia, all grades [3]: 1 (9) n (%); Asthenia, grade 3/4 [3]: 0 n (%); Blood bilirubin increased, all grades [3]: 0 n (%); Blood bilirubin increased, grade 3/4 [3]: 0 n (%); Blood creatinine increased, all grades [3]: 1 (9) n (%); Blood creatinine increased, grade 3/4 [3]: 1 (9) n (%); Constipation, all grades [3]: 0 n (%); Constipation, grade 3/4 [3]: 0 n (%); Decreased appetite, all grades [3]: 2 (18) n (%); Decreased appetite, grade 3/4 [3]: 0 n (%); Diarrhea, all grades [3]: 4 (36) n (%); Diarrhea, grade 3/4 [3]: 0 n (%); Dizziness, all grades [3]: 1 (9) n (%); Dizziness, grade 3/4 [3]: 0 n (%); Dyspepsia, all grades [3]: 0 n (%); Dyspepsia, grade 3/4 [3]: 0 n (%); Fatigue, all grades [3]: 3 (27) n (%); Fatigue, grade 3/4 [3]: 0 n (%); Headache, all grades [3]: 0 n (%); Headache, grade 3/4 [3]: 0 n (%); Hypoalbuminemia, all grades [3]: 0 n (%); Hypoalbuminemia, grade 3/4 [3]: 0 n (%); Lipase increased, all grades [3]: 2 (18) n (%); Lipase increased, grade 3/4 [3]: 2 (18) n (%); Localized edema, all grades [3]: 0 n (%); Localized edema, grade 3/4 [3]: 0 n (%); Maculo‐papular rash, all grades [3]: 0 n (%); Maculo‐papular rash, grade 3/4 [3]: 0 n (%); Myalgia, all grades [3]: 0 n (%); Myalgia, grade 3/4 [3]: 0 n (%); Nausea, all grades [3]: 5 (46) n (%); Nausea, grade 3/4 [3]: 1 (9) n (%); Odynophagia, all grades [3]: 0 n (%); Odynophagia, grade 3/4 [3]: 0 n (%); Peripheral edema, all grades [3]: 3 (27) n (%); Peripheral edema, grade 3/4 [3]: 0 n (%); Pyrexia, all grades [3]: 0 n (%); Pyrexia, grade 3/4 [3]: 0 n (%); Stomatitis, all grades [3]: 0 n (%); Stomatitis, grade 3/4 [3]: 0 n (%); Thrombocytopenia, all grades [3]: 1 (9) n (%); Thrombocytopenia, grade 3/4 [3]: 0 n (%); Total protein decreased, all grades [3]: 0 n (%); Total protein decreased, grade 3/4 [3]: 0 n (%); Upper abdominal pain, all grades [3]: 0 n (%); Upper abdominal pain, grade 3/4 [3]: 0 n (%); Vomiting, all grades [3]: 3 (27) n (%); Vomiting, grade 3/4 [3]: 1 (9) n (%); ALT increased, all grades [4]: 1 (11) n (%); ALT increased, grade 3/4 [4]: 1 (11) n (%); AST increased, all grades [4]: 1 (11) n (%); Amylase increased, all grades [4]: 0 n (%); Amylase increased, grade 3/4 [4]: 0 n (%); Asthenia, all grades [4]: 0 n (%); Asthenia, grade 3/4 [4]: 0 n (%); Blood bilirubin increased, all grades [4]: 0 n (%); Blood bilirubin increased, grade 3/4 [4]: 0 n (%); Blood creatinine increased, all grades [4]: 0 n (%); Blood creatinine increased, grade 3/4 [4]: 0 n (%); Constipation, all grades [4]: 0 n (%); Constipation, grade 3/4 [4]: 0 n (%); Decreased appetite, all grades [4]: 0 n (%); Decreased appetite, grade 3/4 [4]: 0 n (%); Diarrhea, all grades [4]: 0 n (%); Diarrhea, grade 3/4 [4]: 0 n (%); Dizziness, all grades [4]: 0 n (%); Dizziness, grade 3/4 [4]: 0 n (%); Dyspepsia, all grades [4]: 0 n (%); Dyspepsia, grade 3/4 [4]: 0 n (%); Fatigue, all grades [4]: 3 (33) n (%); Fatigue, grade 3/4 [4]: 1 (11) n (%); Headache, all grades [4]: 1 (11) n (%); Headache, grade 3/4 [4]: 0 n (%); Hypoalbuminemia, all grades [4]: 0 n (%); Hypoalbuminemia, grade 3/4 [4]: 0 n (%); Lipase increased, all grades [4]: 0 n (%); Lipase increased, grade 3/4 [4]: 0 n (%); Localized edema, all grades [4]: 0 n (%); Localized edema, grade 3/4 [4]: 0 n (%); Maculo‐papular rash, all grades [4]: 0 n (%); Maculo‐papular rash, grade 3/4 [4]: 0 n (%); Myalgia, all grades [4]: 0 n (%); Myalgia, grade 3/4 [4]: 0 n (%); Nausea, all grades [4]: 0 n (%); Nausea, grade 3/4 [4]: 0 n (%); Odynophagia, all grades [4]: 0 n (%); Odynophagia, grade 3/4 [4]: 0 n (%); Peripheral edema, all grades [4]: 3 (33) n (%); Peripheral edema, grade 3/4 [4]: 0 n (%); Pyrexia, all grades [4]: 0 n (%); Pyrexia, grade 3/4 [4]: 0 n (%); Stomatitis, all grades [4]: 0 n (%); Stomatitis, grade 3/4 [4]: 0 n (%); Thrombocytopenia, all grades [4]: 1 (11) n (%); Thrombocytopenia, grade 3/4 [4]: 1 (11) n (%); Total protein decreased, all grades [4]: 0 n (%); Total protein decreased, grade 3/4 [4]: 0 n (%); Upper abdominal pain, all grades [4]: 0 n (%); Upper abdominal pain, grade 3/4 [4]: 0 n (%); Vomiting, all grades [4]: 0 n (%); Vomiting, grade 3/4 [4]: 0 n (%); ALT increased, all grades [5]: 1 (6) n (%); ALT increased, grade 3/4 [5]: 1 (6) n (%); AST increased, all grades [5]: 2 (11) n (%); Amylase increased, all grades [5]: 0 n (%); Amylase increased, grade 3/4 [5]: 0 n (%); Asthenia, all grades [5]: 1 (6) n (%); Asthenia, grade 3/4 [5]: 0 n (%); Blood bilirubin increased, all grades [5]: 0 n (%); Blood bilirubin increased, grade 3/4 [5]: 0 n (%); Blood creatinine increased, all grades [5]: 1 (6) n (%); Blood creatinine increased, grade 3/4 [5]: 0 n (%); Constipation, all grades [5]: 1 (6) n (%); Constipation, grade 3/4 [5]: 0 n (%); Decreased appetite, all grades [5]: 2 (11) n (%); Decreased appetite, grade 3/4 [5]: 0 n (%); Diarrhea, all grades [5]: 3 (17) n (%); Diarrhea, grade 3/4 [5]: 0 n (%); Dizziness, all grades [5]: 1 (6) n (%); Dizziness, grade 3/4 [5]: 0 n (%); Dyspepsia, all grades [5]: 2 (11) n (%); Dyspepsia, grade 3/4 [5]: 0 n (%); Fatigue, all grades [5]: 3 (17) n (%); Fatigue, grade 3/4 [5]: 0 n (%); Headache, all grades [5]: 0 n (%); Headache, grade 3/4 [5]: 0 n (%); Hypoalbuminemia, all grades [5]: 1 (6) n (%); Hypoalbuminemia, grade 3/4 [5]: 0 n (%); Lipase increased, all grades [5]: 1 (6) n (%); Lipase increased, grade 3/4 [5]: 0 n (%); Localized edema, all grades [5]: 2 (11) n (%); Localized edema, grade 3/4 [5]: 0 n (%); Maculo‐papular rash, all grades [5]: 2 (11) n (%); Maculo‐papular rash, grade 3/4 [5]: 0 n (%); Myalgia, all grades [5]: 2 (11) n (%); Myalgia, grade 3/4 [5]: 0 n (%); Nausea, all grades [5]: 6 (33) n (%); Nausea, grade 3/4 [5]: 0 n (%); Odynophagia, all grades [5]: 0 n (%); Odynophagia, grade 3/4 [5]: 0 n (%); Peripheral edema, all grades [5]: 4 (22) n (%); Peripheral edema, grade 3/4 [5]: 0 n (%); Pyrexia, all grades [5]: 0 n (%); Pyrexia, grade 3/4 [5]: 0 n (%); Stomatitis, all grades [5]: 1 (6) n (%); Stomatitis, grade 3/4 [5]: 0 n (%); Thrombocytopenia, all grades [5]: 0 n (%); Thrombocytopenia, grade 3/4 [5]: 0 n (%); Total protein decreased, all grades [5]: 0 n (%); Total protein decreased, grade 3/4 [5]: 0 n (%); Upper abdominal pain, all grades [5]: 0 n (%); Upper abdominal pain, grade 3/4 [5]: 0 n (%); Vomiting, all grades [5]: 4 (22) n (%); Vomiting, grade 3/4 [5]: 0 n (%); lipase increase, grade 3 or 4 (suspected study drug‐related, dose‐expansion cohorts): 5%
